Assay results as given in publication PMC6774440 (Journal of molecular recognition : JMR, 2018).

system: T10; type: binding, llama; settings: cross-reactivity = IC50(TCC)/IC50(cross reacting compound) × 100; nanobody T10
How it was run: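 Wild-type T10 (synthetic gene, pET28a(+), ompA leader, C-terminal His6/HA tags) expressed in BL21(DE3) (10 µM IPTG, 16 h, 15 °C), purified by Ni-NTA. Checkerboard-optimized TCC-BSA coat (4 h RT), 1% BSA block. Nanobody competed with serial dilutions of TCC (0–1 ug/mL) or related compounds, 1 h RT. Detection: anti-HA-peroxidase, TMB (pH 5.5, 10 min), A450.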

Going from O=C(Nc1ccc(Cl)cc1)Nc1ccc(Cl)c(C(F)(F)F)c1 [3-Trifluoromethyl-4,4′-dichlorocarbanilide] to O=C(Nc1ccc(Cl)cc1)Nc1ccc(Cl)c(Cl)c1 [TCC, 3-(4-chlorophenyl)-1-(3,4-dichlorophenyl)urea], the “CR (%) T10” value rises from 15% to 100%.

Compared with Oc1cc(Cl)ccc1Oc1ccc(Cl)cc1Cl [Triclosan], O=C(Nc1ccc(Cl)c(Cl)c1)Nc1ccc(Cl)cc1O [2’-OH TCC] is higher in “CR (%) T10” value: 0.9% for the first, 15% for the second.

Compared with O=C(Nc1ccc(Cl)cc1)Nc1ccc(Cl)cc1 [4,4’-Dichlorocarbanilide], O=C(Nc1ccccc1)Nc1ccccc1 [Carbanilide] is lower in “CR (%) T10” value: 100% for the first, 8.8% for the second.

Compared with CC(=O)N1CCC(NC(=O)Nc2ccc(OC(F)(F)F)cc2)CC1 [sEHi, #1555], CS(=O)(=O)N1CCC(NC(=O)Nc2ccc(OC(F)(F)F)cc2)CC1 [sEHi, #1709] is higher in “CR (%) T10” value: 0.9% for the first, 1.5% for the second.

In the case of Dinuron, the “CR (%) T10” value was no more than 1%.
